Reference: the RNAGym collection of RNA variant scans (doi:10.1126/science.aae0568)
Fewer inactive variants are shown than the library holds.

B1: tRNA (parent)
chain: GUUCCGUUGGCGUAAUGGUAACGCGUCUCCCUCCUAAGGAGAAGACUGCGGGUUCGAGUCCCGUACGGAACG

Variants of: B1
Assay: yeast fitness relative to wild type (ratio to wild type); higher = fitter; tRNA-Arg(CCU), competitive growth, 37 C, YPD
Procedure, shortened: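 Amplicons of the tRNA-Arg(CCU) gene were sequenced, 100-nucleotide paired-end, from the start population and from each end population of a pooled yeast competition. The competition, in six parallel replicates, lasted 24 hours in YPD at 37°C. Fitness relative to wild type was calculated from changes in genotype frequencies. Genotypes had to have ≥ 100 starting reads, and estimates < 0.5 were set to 0.5.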

A20G A40G A57U A65G and A20G A40G G44A C46G cannot be ordered by yeast fitness: no more than 0.5 for the first, no more than 0.5 for the second.

Compared with A20G A40G G50C A65G C66U, A20G A42C is higher in yeast fitness: no more than 0.5 for the first, 1.05 for the second.

First: A20G A42C A45C G67C
Second: A20G A42G
The yeast fitness of the first is lower: no more than 0.5 for the first, 0.969 for the second.

First: A20G A42G G58A
Second: A20G A43C
The yeast fitness of the first is lower: 0.806 for the first, 1.09 for the second.

Compared with A20G A43C A57U, A20G A43C G56A A57U is lower in yeast fitness: 0.538 for the first, no more than 0.5 for the second.

First: A20G A43G
Second: A20G A43G A65U
The yeast fitness of the first is higher: 1.07 for the first, 0.596 for the second.

First: A20G A43G U47G G67C
Second: A20G A43U G48A
The yeast fitness of the first is lower: no more than 0.5 for the first, 0.73 for the second.

Compared with A20G A45C A69U, A20G A45C A70C is higher in yeast fitness: 0.729 for the first, 0.789 for the second.

A20G A45C G50A U54G and A20G A57C C62U cannot be ordered by yeast fitness: no more than 0.5 for the first, no more than 0.5 for the second.

Going from A20G A65G to A20G A65G A70C, the yeast fitness falls from 0.986 to 0.694.

Compared with A20G C22A A37C A65G, A20G C22A A42G is higher in yeast fitness: no more than 0.5 for the first, 0.557 for the second.

First: A20G C22G
Second: A20G C22G C27G C30U C31G G51C C61A A69C
The yeast fitness of the first is higher: 0.952 for the first, no more than 0.5 for the second.

A20G C22G C27G C30U C31G G51C C61G and A20G C22G C27G C30U C31G G51C G63A A65G cannot be ordered by yeast fitness: no more than 0.5 for the first, no more than 0.5 for the second.

Compared with A20G C22U A37U G41C C46A, A20G C22U A43G is higher in yeast fitness: no more than 0.5 for the first, 0.624 for the second.

Going from A20G C22U G67U to A20G C22U U53A, the yeast fitness falls from 0.559 to no more than 0.5.

First: A20G C24A A45C
Second: A20G C24A C27A A69C
The yeast fitness of the first is lower: no more than 0.5 for the first, 0.591 for the second.

Going from A20G C24A C27U to A20G C24A C29G A37U G39A U47C, the yeast fitness falls from 0.609 to no more than 0.5.

Compared with A20G C24G C27U A40C, A20G C24G C27U C62A C66A is lower in yeast fitness: 0.532 for the first, no more than 0.5 for the second.

A20G C24G C30G and A20G C24G C33A A36U cannot be ordered by yeast fitness: no more than 0.5 for the first, no more than 0.5 for the second.

Going from A20G C24U C31A G68C to A20G C24U C33U A43C C55A U59C, the yeast fitness rises from no more than 0.5 to 0.539.

First: A20G C24U C46U
Second: A20G C24U C49G G50A
The yeast fitness of the first is higher: 0.733 for the first, no more than 0.5 for the second.

First: A20G C24U G52A A57G C66U
Second: A20G C24U G68C
The yeast fitness of the first is lower: no more than 0.5 for the first, 0.573 for the second.

A20G C27A A40G C46G C62G and A20G C27A C31A C61U cannot be ordered by yeast fitness: no more than 0.5 for the first, no more than 0.5 for the second.

First: A20G C27G A36G
Second: A20G C27G A42C C55A
The yeast fitness of the first is higher: 0.504 for the first, no more than 0.5 for the second.

A20G C27G U35G and A20G C27G U47G C62U A65U cannot be ordered by yeast fitness: no more than 0.5 for the first, no more than 0.5 for the second.

A20G C27U A37U and A20G C27U C49U A57G cannot be ordered by yeast fitness: no more than 0.5 for the first, no more than 0.5 for the second.

Compared with A20G C27U C66U, A20G C27U U28G G68A is lower in yeast fitness: 0.689 for the first, no more than 0.5 for the second.

Going from A20G C29A A65C to A20G C29A C34G A42C C49G G68A, the yeast fitness falls from 0.544 to no more than 0.5.

Going from A20G C29G to A20G C29U G48C G52A, the yeast fitness falls from 0.609 to no more than 0.5.

First: A20G C30A A69C
Second: A20G C30A C31U A45C C55G
The yeast fitness of the first is higher: 0.752 for the first, no more than 0.5 for the second.

A20G C30A G48A U64C and A20G C30G G38A cannot be ordered by yeast fitness: no more than 0.5 for the first, no more than 0.5 for the second.

Compared with A20G C30U A45G, A20G C31A G68A is higher in yeast fitness: 0.524 for the first, 0.575 for the second.

Going from A20G C31G A70G to A20G C31G C60G G63C, the yeast fitness falls from 0.715 to no more than 0.5.

First: A20G C31G C61G C66U A69U
Second: A20G C31G C61U
The yeast fitness of the first is lower: 0.545 for the first, 0.659 for the second.

A20G C31U A36C C61U A65C and A20G C31U A42U C46U A65C cannot be ordered by yeast fitness: no more than 0.5 for the first, no more than 0.5 for the second.

First: A20G C31U A42U C46U U59G A65U
Second: A20G C31U A69C
The yeast fitness of the first is lower: no more than 0.5 for the first, 0.833 for the second.

First: A20G C31U G41C A43C C60G
Second: A20G C33G G56A
The yeast fitness of the first is lower: no more than 0.5 for the first, 0.639 for the second.

First: A20G C33G G56A A65C
Second: A20G C33U
The yeast fitness of the first is lower: no more than 0.5 for the first, 0.798 for the second.

Going from A20G C33U C61G G68C to A20G C33U G52A G63A, the yeast fitness rises from no more than 0.5 to 0.707.

Compared with A20G C34A, A20G C34A A42U G58A C62U G63A is lower in yeast fitness: 0.69 for the first, 0.583 for the second.

Compared with A20G C34A A57U, A20G C34A G58A is higher in yeast fitness: no more than 0.5 for the first, 0.622 for the second.

Going from A20G C34G A37C C66U to A20G C34G A42C A43U, the yeast fitness rises from no more than 0.5 to 0.604.

First: A20G C34G A43U C66U
Second: A20G C34G C55G U59C C60U G67U
The yeast fitness of the first is higher: 0.546 for the first, no more than 0.5 for the second.

A20G C34G G41C and A20G C34G G41C G52A cannot be ordered by yeast fitness: no more than 0.5 for the first, no more than 0.5 for the second.

Compared with A20G C34G U47C, A20G C46U is higher in yeast fitness: no more than 0.5 for the first, 0.942 for the second.

First: A20G C46U G50C C61A
Second: A20G C46U G63A
The yeast fitness of the first is lower: 0.572 for the first, 0.82 for the second.

Compared with A20G C49A, A20G C49A A65G is lower in yeast fitness: 0.655 for the first, 0.619 for the second.

Compared with A20G C49U A69C, A20G C49U U53G A65G is lower in yeast fitness: 0.786 for the first, no more than 0.5 for the second.

First: A20G C55G C61U
Second: A20G C60A
The yeast fitness of the first is lower: 0.534 for the first, 0.751 for the second.

A20G C60A C61G and A20G C60A U64A C66U cannot be ordered by yeast fitness: no more than 0.5 for the first, no more than 0.5 for the second.

Going from A20G C60G C66G A69G to A20G C60G G68A, the yeast fitness falls from 0.554 to no more than 0.5.

Compared with A20G C61A, A20G C62U is higher in yeast fitness: 0.706 for the first, 1.05 for the second.

First: A20G C66A
Second: A20G G23A
The yeast fitness of the first is lower: 0.635 for the first, 0.89 for the second.

Compared with A20G G23C, A20G G23C C31G G50A is lower in yeast fitness: 0.727 for the first, no more than 0.5 for the second.

Compared with A20G G23C C31U C46G, A20G G23C G50A is lower in yeast fitness: 0.526 for the first, no more than 0.5 for the second.

Compared with A20G G25A, A20G G25A C49U is lower in yeast fitness: 0.904 for the first, 0.781 for the second.

Going from A20G G25C to A20G G25C C33U C49A U53A G67A, the yeast fitness falls from 0.985 to no more than 0.5.

Compared with A20G G38A, A20G G38A C46U is lower in yeast fitness: 0.912 for the first, 0.883 for the second.

First: A20G G38A C46U A70U
Second: A20G G38C A40C
The yeast fitness of the first is lower: 0.594 for the first, 0.662 for the second.

Compared with A20G G38C A70U, A20G G38U A43C A57U is lower in yeast fitness: 0.57 for the first, no more than 0.5 for the second.

Compared with A20G G39C A45C C49G, A20G G41A is higher in yeast fitness: no more than 0.5 for the first, 1.2 for the second.

First: A20G G41C
Second: A20G G44A C62U
The yeast fitness of the first is higher: 1.01 for the first, 0.628 for the second.

First: A20G G44A U54C
Second: A20G G48A C49G
The yeast fitness of the first is higher: 0.712 for the first, 0.635 for the second.

First: A20G G50A U59C
Second: A20G G51C
The yeast fitness of the first is lower: 0.571 for the first, 0.581 for the second.

First: A20G G51C G67A
Second: A20G G52C
The yeast fitness of the first is lower: 0.534 for the first, 0.613 for the second.

Compared with A20G G56C, A20G G56C A70U is higher in yeast fitness: 0.61 for the first, 0.859 for the second.

Compared with A20G G63A A70G, A20G G67A is higher in yeast fitness: 0.634 for the first, 0.95 for the second.

First: A20G G67A A69U
Second: A20G G68A
The yeast fitness of the first is lower: 0.516 for the first, 0.917 for the second.

First: A20G U26A A70U
Second: A20G U26A G63A
The yeast fitness of the first is higher: 0.717 for the first, 0.613 for the second.

First: A20G U26C
Second: A20G U26C A65C
The yeast fitness of the first is higher: 0.984 for the first, 0.704 for the second.

First: A20G U26C G39A G50A
Second: A20G U28A
The yeast fitness of the first is lower: no more than 0.5 for the first, 0.807 for the second.

Compared with A20G U28A C30G U59C, A20G U28G is higher in yeast fitness: no more than 0.5 for the first, 0.86 for the second.

First: A20G U32A A43C U53G
Second: A20G U32C
The yeast fitness of the first is lower: 0.607 for the first, 0.949 for the second.

First: A20G U32G
Second: A20G U32G G58C C61A A65U
The yeast fitness of the first is higher: 0.672 for the first, no more than 0.5 for the second.

Going from A20G U35A A37G A43U A45C to A20G U35C A70U, the yeast fitness rises from no more than 0.5 to 0.629.

A20G U35C G63A A70U and A20G U35G A65U cannot be ordered by yeast fitness: no more than 0.5 for the first, no more than 0.5 for the second.

Going from A20G U47A U53A to A20G U47C, the yeast fitness rises from no more than 0.5 to 0.947.

A20G U47C G58U A65U and A20G U47C U54G C66G cannot be ordered by yeast fitness: no more than 0.5 for the first, no more than 0.5 for the second.

First: A20G U53C
Second: A20G U53C C55A
The yeast fitness of the first is higher: 0.682 for the first, no more than 0.5 for the second.

Going from A20G U54C to A20G U54G C66G, the yeast fitness falls from 0.719 to no more than 0.5.

Compared with A20G U59A A70C, A20U is higher in yeast fitness: 0.646 for the first, 0.986 for the second.

First: A20U A21C
Second: A20U A21C C27A G41A
The yeast fitness of the first is higher: 0.651 for the first, no more than 0.5 for the second.

First: A20U A21G
Second: A20U A21G C22A C49G
The yeast fitness of the first is higher: 0.947 for the first, no more than 0.5 for the second.

Work on A20U A21G C29G C49G G63C yielded a yeast fitness of no more than 0.5.
